Experimental data published in ChEMBL document CHEMBL5390295, “Isolinderalactone Ameliorates the Pathology of Alzheimer's Disease by Inhibiting the JNK Signaling Pathway” (2023).
Calls of active or inactive are those of the source. The rule behind the calls is not given here.

Columns and labels:
[1] = tested on: Mus musculus; assay: Anti-alzheimer activity in hippocampus of APP/PS1 dE9 double transgenic mouse model assessed as reduction in amyloid beta plaque deposition at 1 to 10 mg/kg, ip administered once daily for 30 consecutive days by immunofluorescence staining; format: functional, organism-based; conditions: dose 1-10 mg/kg, time 30.0 day
How it was run: (§1)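 Brains from dosed female APP/PS1 mice (10 months) were fixed in 4% paraformaldehyde at 4 °C for 24–48 h, taken through a sucrose gradient and OCT, and cut into 15 μm sections. Sections were permeabilized with 0.3% Triton X-100, blocked in 10% BSA for 1 h, and incubated with primary antibody overnight at 4 °C (1:200). Secondary was 1:500 for 1 h at 25 °C, with DAPI counterstain and confocal imaging, in triplicate.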

[2] = tested on: Mus musculus; assay: Anti-alzheimer activity in hippocampus of APP/PS1 dE9 double transgenic mouse model assessed as increase in the level of Bcl-2 at 10 mg/kg, ip administered once daily for 30 consecutive days by Western blot analysis; format: functional, organism-based; conditions: time 30.0 day
How it was run: (§2)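 Hippocampal homogenates from dosed APP/PS1 mice were extracted in RIPA and protein measured by BCA. Samples were run by SDS electrophoresis, transferred to 0.22 μm PVDF for 90 min, blocked with 5% BSA in TBST for 2 h at RT, and probed with primaries 1:1000 overnight at 4 °C. HRP secondary was applied for 2 h at RT.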

[3] = tested on: Mus musculus; assay: Anti-alzheimer activity in hippocampus of APP/PS1 dE9 double transgenic mouse model assessed as increase in the level of Map2 at 10 mg/kg, ip administered once daily for 30 consecutive days by Western blot analysis; format: functional, organism-based; conditions: time 30.0 day; how it was run: as §2
[4] = tested on: Mus musculus; assay: Anti-alzheimer activity in hippocampus of APP/PS1 dE9 double transgenic mouse model assessed as decrease in the level of Bax at 10 mg/kg, ip administered once daily for 30 consecutive days by Western blot analysis; format: functional, organism-based; conditions: time 30.0 day; how it was run: as §2
[5] = tested on: Mus musculus; assay: Anti-alzheimer activity in hippocampus of APP/PS1 dE9 double transgenic mouse model assessed as reduction in glial cell aggregation at 1 to 10 mg/kg, ip administered once daily for 30 consecutive days by immunofluorescence staining; format: functional, organism-based; conditions: dose 1-10 mg/kg, time 30.0 day; how it was run: as §1
[6] = tested on: PC-12; assay: Neuroprotective activity against Abeta1-42 induced rat PC12 cells assessed as […] at 1.25 to 10 uM preincubated for 3 hrs followed by Abeta1-42 induction and measured after 24 hrs by MTT assay; format: functional, cell-based; conditions: dose 1.25-10 µM, time 27.0 hrs
How it was run: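 PC12 cells were seeded at 5×10^3/well and pretreated 3 h with test compound (range or 10 μM), with or without SP600125 1.25 μM for 0.5 h beforehand. Cells were then exposed to 10 μM Aβ1–42 oligomers for 24 h. MTT 0.5 mg/mL was added for 3–4 h, formazan dissolved in DMSO, and absorbance read at 570 nm. Viability is given as % of control.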

[7] = tested on: Mus musculus; assay: Anti-alzheimer activity against APP/PS1 dE9 double transgenic mouse model assessed as improvement in exploratory behavior at 1 to 10 mg/kg, ip administered once daily for 30 consecutive days measured on day 1 by novel object recognition test; format: functional, organism-based; conditions: dose 1-10 mg/kg, time 31.0 day
How it was run: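 Same mouse cohort and ip PBS dosing schedule (1 or 10 mg/kg; donepezil 5 mg/kg). Novel object recognition: two objects, 5 min session, with exploration frequency and duration scored within 2–3 cm of objects. After 24 h one object was replaced by a novel object and a second 5 min session was recorded.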

[8] = tested on: PC-12; assay: Induction of apoptosis in Abeta1-42 induced rat PC12 cells assessed as late apoptosis at 10 uM preincubated for 3 hrs followed by Abeta1-42 induction and measured after 24 hrs by Annexin V-FITC/PI staining based flow cytometry analysis (reference value: 0.7%); format: functional; conditions: time 27 hrs
[9] = tested on: Mus musculus; assay: Anti-alzheimer activity against APP/PS1 dE9 double transgenic mouse model assessed as decrease in escape latency at 10 mg/kg, ip administered once daily for 30 consecutive day measured on day 5 by morris water maze test; format: functional, organism-based; conditions: time 35.0 day
How it was run: (§3)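 Female APP/PS1 mice, 10 months old, about 30 g, 10 per group. Dosing was intraperitoneal in 1× PBS, once daily for one month (1 or 10 mg/kg test; 5 mg/kg donepezil). WT and untreated APP/PS1 controls got PBS. Morris water maze: training days 1–4, averaged escape latency. Day-5 probe trial ran 60 s with the platform removed, recording platform crossings and time per quadrant. Mean ± SEM.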

[10] = tested on: PC-12; assay: Neuroprotective activity against in Abeta1-42 induced rat PC12 cells assessed as effect on ERK protein level at 10 uM preincubated for 3 hrs followed by Abeta1-42 induction and measured after 24 hrs by Western blot analysis; format: functional, cell-based; conditions: time 27.0 hrs
How it was run: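 Aβ1–42 challenge in PC12 cells was 10 μM for 24 h after 3 h pretreatment at 10 μM. SP600125 (1.25 μM) was added 0.5 h before pretreatment where used. Cells were lysed in RIPA and protein measured by BCA. Blotting used PVDF transfer, 5% BSA/TBST block for 2 h, primaries 1:1000 overnight at 4 °C, and HRP secondary for 2 h. Bcl-2/Bax ratio and band intensities were quantified.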

[11] = tested on: Mus musculus; assay: Anti-alzheimer activity in hippocampus of APP/PS1 dE9 double transgenic mouse model as reduction in neuronal apoptosis at 1 to 10 mg/kg, ip administered once daily for 30 consecutive days by immunofluorescence analysis; format: functional, organism-based; conditions: dose 1-10 mg/kg, time 30.0 day; how it was run: as §1
[12] = tested on: PC-12; assay: Induction of apoptosis in Abeta1-42 induced rat PC12 cells assessed as necrosis at 10 uM preincubated for 3 hrs followed by Abeta1-42 induction and measured after 24 hrs by Annexin V-FITC/PI staining based flow cytometry analysis (reference value: 0.0%); format: functional; conditions: time 27 hrs
[13] = tested on: Mus musculus; assay: Anti-alzheimer activity in hippocampus of APP/PS1 dE9 double transgenic mouse model assessed as decrease in MDA level at 1 to 10 mg/kg, ip administered once daily for 30 consecutive days […]; format: functional, organism-based; conditions: dose 1-10 mg/kg, time 30.0 day
[14] = tested on: Mus musculus; assay: Anti-alzheimer activity in hippocampus of APP/PS1 dE9 double transgenic mouse model assessed as increase in […] at 1 to 10 mg/kg, ip administered once daily for 30 consecutive days […]; format: functional, organism-based; conditions: dose 1-10 mg/kg, time 30.0 day
How it was run: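 Hippocampal tissue from dosed APP/PS1 mice was lysed in RIPA. SOD activity was read by WST-8/xanthine oxidase formazan kit assay and MDA by lipid peroxidation kit, with absorbance on a microplate reader.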

[15] = tested on: Mus musculus; assay: Anti-alzheimer activity in hippocampus of APP/PS1 dE9 double transgenic mouse model assessed as increase in the level of PSD95 at 10 mg/kg, ip administered once daily for 30 consecutive days by Western blot analysis; format: functional, organism-based; conditions: time 30.0 day; how it was run: as §2
[16] = tested on: Mus musculus; assay: Neuroprotective activity in APP/PS1 dE9 double transgenic mouse model assessed as improvement in spatial memory at 10 mg/kg, ip administered once daily for 30 consecutive days […] by morris water maze test; format: functional, organism-based; conditions: time 36.0 day; how it was run: as §3
[17] = tested on: PC-12; assay: Induction of apoptosis in Abeta1-42 induced rat PC12 cells assessed as viable cell at 10 uM preincubated for 3 hrs followed by Abeta1-42 induction and measured after 24 hrs by Annexin V-FITC/PI staining based flow cytometry analysis (reference value: 97.8%); format: functional; conditions: time 27 hrs
[18] = tested on: PC-12; assay: Induction of apoptosis in Abeta1-42 induced rat PC12 cells assessed as early apoptosis at 10 uM preincubated for 3 hrs followed by Abeta1-42 induction and measured after 24 hrs by Annexin V-FITC/PI staining based flow cytometry analysis (reference value: 1.5%); format: functional; conditions: time 27 hrs

## C=C[C@@]1(C)Cc2occ(C)c2[C@@H]2OC(=O)C(=C)[C@@H]21 [ISOLINDERALACTONE]
[1]
  Activity: Active
[2]
  Activity: Active
[3]
  Activity: Active
[4]
  Activity: Active
[5]
  Activity: Active
[6]
  Activity: Active
[7]
  Activity: Active
[8]
  Activity: 0.4%
[9]
  Activity: Active
[10]
  Activity: inactive
[11]
  Activity: Active
[12]
  Activity: 0%
[13]
  Activity: Active
[14]
  Activity: Active
[15]
  Activity: Active
[16]
  Activity: Active
[17]
  Activity: 97.6%
[18]
  Activity: 2%
